# In ChEMBL document CHEMBL4325826, “Identification of a Selective, Non-Prostanoid EP2 Receptor Agonist for the Treatment of Glaucoma: Omidenepag and its Prodrug Omidenepag Isopropyl” (J Med Chem, 2018):
# Activity calls are given as the source filed them. The calls are words filed in the database; no cut-off is given here.
# Tests used:
# [1] = target: T1, Prostaglandin E2 receptor EP2 subtype (Homo sapiens, UniProt P43116); assay: Agonist activity at recombinant human EP2 receptor expressed in HEK293 cells assessed as induction of cAMP accumulation after 30 mins; type: functional, cell-based
# T1 sequence (P43116 whole entry): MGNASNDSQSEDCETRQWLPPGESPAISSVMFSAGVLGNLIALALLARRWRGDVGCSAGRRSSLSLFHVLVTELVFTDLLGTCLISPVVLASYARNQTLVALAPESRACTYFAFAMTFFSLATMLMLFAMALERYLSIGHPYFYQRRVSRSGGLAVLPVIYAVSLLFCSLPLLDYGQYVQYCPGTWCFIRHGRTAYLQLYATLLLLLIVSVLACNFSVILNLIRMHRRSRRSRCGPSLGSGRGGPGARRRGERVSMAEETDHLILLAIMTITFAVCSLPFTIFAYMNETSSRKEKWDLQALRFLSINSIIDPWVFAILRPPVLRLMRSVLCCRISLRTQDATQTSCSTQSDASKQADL
# How it was run: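 HEK293 cells stably expressing h-EP2 grown in MEM with 10% FBS, seeded at 2 × 10^4 cells/well. Next day switched to serum-free MEM with 500 µM IBMX (final) for 30 min at 37 °C, then test compound in DMSO added for 30 min at 37 °C. Cells lysed, cAMP quantified by EIA or HTRF kit.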
# [2] = target: T1, Prostaglandin E2 receptor EP2 subtype; assay: Displacement of [3H]prostaglandin E2 from human EP2 receptor expressed in HEK293 cell membranes after 60 mins by liquid scintillation counting
# Cynomolgus monkey [3] = assay: Reduction of intraocular pressure in ocular normotensive cynomolgus monkey at 0.3 to 1% administered topically to the eyes once daily at around 5 pm from day 1 to day 14 and measured at 10 am at day 8 and 15 post dose; details: Macaca fascicularis
# [4] = target: T1, Prostaglandin E2 receptor EP2 subtype; assay: Potency index, ratio of CP-533,536 EC50 to compound EC50 for recombinant human EP2 receptor expressed in HEK293 cells by cAMP accumulation assay; type: functional, cell-based
# [5] = target: Prostaglandin E2 receptor EP4 subtype (Homo sapiens, UniProt P35408); assay: Displacement of [3H]prostaglandin E2 from recombinant human full length EP4 receptor expressed in Chem-1 cell membranes after 60 mins by liquid scintillation counting
# Prostaglandin E2 receptor EP4 subtype, sequence (P35408 whole entry): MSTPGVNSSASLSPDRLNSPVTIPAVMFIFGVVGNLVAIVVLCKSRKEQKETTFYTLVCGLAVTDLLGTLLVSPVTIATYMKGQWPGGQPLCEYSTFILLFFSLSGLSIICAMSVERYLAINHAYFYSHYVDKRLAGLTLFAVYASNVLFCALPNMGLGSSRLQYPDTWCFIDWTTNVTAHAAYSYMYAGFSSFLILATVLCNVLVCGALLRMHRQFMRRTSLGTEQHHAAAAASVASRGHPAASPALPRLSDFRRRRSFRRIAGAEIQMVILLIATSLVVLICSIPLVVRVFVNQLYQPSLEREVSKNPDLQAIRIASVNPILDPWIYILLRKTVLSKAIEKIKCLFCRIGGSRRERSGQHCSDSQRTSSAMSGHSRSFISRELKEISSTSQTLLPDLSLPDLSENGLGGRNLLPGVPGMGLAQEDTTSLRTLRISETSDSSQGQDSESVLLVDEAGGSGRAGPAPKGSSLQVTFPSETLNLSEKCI
# Cytochrome P450 3A4 [6] = target: T2, Cytochrome P450 3A4 (Homo sapiens, UniProt P08684); assay: Induction of CYP3A4 in human Fa2N-4 cells up to 100 uM using testosterone as substrate incubated for 24 hrs followed by compound replacement for every 24 hrs during 72 hrs incubation period followed by substrate addition for 4 hrs by LC-MS analysis; type: ADME, cell-based
# T2 sequence (P08684 whole entry): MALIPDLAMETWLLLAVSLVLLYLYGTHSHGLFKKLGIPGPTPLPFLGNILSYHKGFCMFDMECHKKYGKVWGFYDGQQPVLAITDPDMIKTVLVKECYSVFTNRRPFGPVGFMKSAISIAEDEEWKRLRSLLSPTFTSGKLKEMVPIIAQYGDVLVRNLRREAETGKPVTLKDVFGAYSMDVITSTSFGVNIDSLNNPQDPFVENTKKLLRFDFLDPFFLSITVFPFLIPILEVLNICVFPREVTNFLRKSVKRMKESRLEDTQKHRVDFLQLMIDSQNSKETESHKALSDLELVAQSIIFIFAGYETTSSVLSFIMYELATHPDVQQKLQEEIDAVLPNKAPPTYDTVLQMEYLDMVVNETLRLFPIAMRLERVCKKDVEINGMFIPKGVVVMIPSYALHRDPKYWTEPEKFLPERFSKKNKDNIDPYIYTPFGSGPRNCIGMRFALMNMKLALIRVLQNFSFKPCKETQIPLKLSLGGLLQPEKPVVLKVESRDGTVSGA
# How it was run: (§1)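 Human Fa2N-4 cells exposed to compound to assess CYP3A4 and CYP1A2 induction. Five concentrations, single experiment in triplicate.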
# Cytochrome P450 2C9 = Cytochrome P450 2C9 (Homo sapiens, UniProt P11712); assay: Inhibition of recombinant human CYP2C9 using 7-methoxy-4-(trifluoromethyl)coumarin fluorescent substrate in presence of NADPH-generating system after 15 mins; type: ADME
# Cytochrome P450 2C9, sequence (P11712 whole entry, canonical isoform): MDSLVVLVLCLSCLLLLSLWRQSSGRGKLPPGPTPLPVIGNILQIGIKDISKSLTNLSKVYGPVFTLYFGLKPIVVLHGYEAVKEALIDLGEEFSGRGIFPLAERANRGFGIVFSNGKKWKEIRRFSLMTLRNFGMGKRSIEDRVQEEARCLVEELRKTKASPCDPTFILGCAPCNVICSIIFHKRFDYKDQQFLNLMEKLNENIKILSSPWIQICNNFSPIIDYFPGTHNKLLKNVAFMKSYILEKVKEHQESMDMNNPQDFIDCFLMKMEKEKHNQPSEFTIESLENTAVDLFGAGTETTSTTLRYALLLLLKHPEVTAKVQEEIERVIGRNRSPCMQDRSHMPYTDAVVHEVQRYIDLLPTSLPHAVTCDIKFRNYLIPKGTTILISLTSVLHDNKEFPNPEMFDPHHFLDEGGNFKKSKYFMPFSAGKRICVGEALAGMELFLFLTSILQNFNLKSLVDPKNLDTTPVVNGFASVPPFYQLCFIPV
# How it was run: (§2)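 Each recombinant human CYP isoform (3A4, 2D6, 2C9, 2C19, 1A2) tested for inhibition by compound.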
# Cytochrome P450 1A2 [7] = target: T3, Cytochrome P450 1A2 (Homo sapiens, UniProt P05177); assay: Inhibition of recombinant human CYP1A2 using 3-cyano-7-ethoxycoumarin fluorescent substrate in presence of NADPH-generating system after 15 mins; type: ADME; how it was run: as §2
# T3 sequence (P05177 whole entry): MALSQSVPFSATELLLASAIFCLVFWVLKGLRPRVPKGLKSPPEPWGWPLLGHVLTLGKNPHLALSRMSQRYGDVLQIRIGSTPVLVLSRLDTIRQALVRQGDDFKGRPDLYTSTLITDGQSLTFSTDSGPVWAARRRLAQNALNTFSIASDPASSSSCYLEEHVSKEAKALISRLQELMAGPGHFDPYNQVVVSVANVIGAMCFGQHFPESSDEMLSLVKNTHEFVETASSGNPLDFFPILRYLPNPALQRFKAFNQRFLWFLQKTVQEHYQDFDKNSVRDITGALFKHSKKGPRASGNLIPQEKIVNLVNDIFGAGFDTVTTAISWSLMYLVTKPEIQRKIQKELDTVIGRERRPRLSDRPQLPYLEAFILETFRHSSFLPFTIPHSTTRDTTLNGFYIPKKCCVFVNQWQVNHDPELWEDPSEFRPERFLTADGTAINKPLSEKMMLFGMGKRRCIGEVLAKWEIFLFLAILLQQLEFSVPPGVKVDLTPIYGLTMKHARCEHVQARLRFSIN
# [8] = Apparent permeability from apical side at pH 6.5 to basolateral side at pH 7.4 in human Caco2 cells a 10 uM after 30 to 120 mins by HPLC-MS analysis; type: ADME, cell-based; details: Caco-2, pH 6.5
# [9] = Apparent permeability of the compound at 100 uM after 5 hrs by PAMPA; type: ADME
# Cytochrome P450 3A4 [10] = target: T2, Cytochrome P450 3A4; assay: Inhibition of recombinant human CYP3A4 using 7-benzyloxyquinoline fluorescent substrate in presence of NADPH-generating system after 15 mins; type: ADME; how it was run: as §2
# Cytochrome P450 2D6 = Cytochrome P450 2D6 (Homo sapiens, UniProt P10635); assay: Inhibition of recombinant human CYP2D6 using 3-(2-(N,N-diethyl-N-methylammonium)ethyl)-7-methoxy-4-methylcoumariniodide fluorescent substrate in presence of NADPH-generating system after 15 mins; type: ADME; how it was run: as §2
# Cytochrome P450 2D6, sequence (P10635 whole entry): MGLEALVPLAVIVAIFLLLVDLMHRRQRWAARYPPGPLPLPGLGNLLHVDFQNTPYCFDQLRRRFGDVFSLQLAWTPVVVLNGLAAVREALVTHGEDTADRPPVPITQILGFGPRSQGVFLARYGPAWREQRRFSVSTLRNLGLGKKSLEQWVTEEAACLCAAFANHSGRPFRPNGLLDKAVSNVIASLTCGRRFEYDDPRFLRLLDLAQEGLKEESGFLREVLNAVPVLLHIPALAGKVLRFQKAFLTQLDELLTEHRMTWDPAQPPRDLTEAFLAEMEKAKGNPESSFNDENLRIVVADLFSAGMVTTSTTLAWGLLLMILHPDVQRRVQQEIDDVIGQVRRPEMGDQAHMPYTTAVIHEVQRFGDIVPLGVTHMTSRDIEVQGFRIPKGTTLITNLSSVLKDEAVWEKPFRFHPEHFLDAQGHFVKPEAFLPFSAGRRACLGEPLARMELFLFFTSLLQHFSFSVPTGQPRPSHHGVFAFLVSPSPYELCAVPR
# [11] = target: T4, Prostaglandin E2 receptor EP1 subtype (Homo sapiens, UniProt P34995); assay: Displacement of [3H]prostaglandin E2 from recombinant human full length EP1 receptor expressed in Chem-1 cell membranes after 60 mins by liquid scintillation counting
# T4 sequence (P34995 whole entry): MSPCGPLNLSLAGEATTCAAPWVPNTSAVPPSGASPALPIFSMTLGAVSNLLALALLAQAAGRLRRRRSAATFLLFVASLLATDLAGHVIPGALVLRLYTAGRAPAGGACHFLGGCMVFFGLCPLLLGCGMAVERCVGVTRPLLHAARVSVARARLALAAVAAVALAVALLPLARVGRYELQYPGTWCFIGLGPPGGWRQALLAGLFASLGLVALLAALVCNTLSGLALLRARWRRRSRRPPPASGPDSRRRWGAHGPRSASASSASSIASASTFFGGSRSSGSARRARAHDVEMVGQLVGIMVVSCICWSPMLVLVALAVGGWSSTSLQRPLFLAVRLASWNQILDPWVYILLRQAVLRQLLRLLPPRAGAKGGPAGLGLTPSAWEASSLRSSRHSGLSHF
# Cytochrome P450 1A2 [12] = target: T3, Cytochrome P450 1A2; assay: Induction of CYP1A2 in human Fa2N-4 cells up to 100 uM using phenacetin as substrate incubated for 24 hrs followed by compound replacement for every 24 hrs during 72 hrs incubation period followed by substrate addition for 4 hrs by LC-MS analysis; type: ADME, cell-based; how it was run: as §1
# Cytochrome P450 2C19 = Cytochrome P450 2C19 (Homo sapiens, UniProt P33261); assay: Inhibition of recombinant human CYP2C19 using 3-cyano-7-ethoxycoumarin fluorescent substrate in presence of NADPH-generating system after 15 mins; type: ADME; how it was run: as §2
# Cytochrome P450 2C19, sequence (P33261 whole entry): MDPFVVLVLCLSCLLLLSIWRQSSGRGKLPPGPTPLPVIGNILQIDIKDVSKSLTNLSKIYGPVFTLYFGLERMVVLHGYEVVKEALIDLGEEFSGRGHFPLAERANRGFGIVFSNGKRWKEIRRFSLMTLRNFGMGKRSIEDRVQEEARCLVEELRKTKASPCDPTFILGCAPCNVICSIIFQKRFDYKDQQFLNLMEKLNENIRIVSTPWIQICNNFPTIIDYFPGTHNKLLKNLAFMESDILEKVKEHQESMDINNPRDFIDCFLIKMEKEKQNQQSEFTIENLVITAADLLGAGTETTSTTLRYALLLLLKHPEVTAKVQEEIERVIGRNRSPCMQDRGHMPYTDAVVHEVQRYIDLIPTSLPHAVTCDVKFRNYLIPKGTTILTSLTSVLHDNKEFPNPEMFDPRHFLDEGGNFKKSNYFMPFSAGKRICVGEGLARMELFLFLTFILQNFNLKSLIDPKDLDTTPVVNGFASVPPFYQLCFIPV
# [13] = target: T5, Prostaglandin E2 receptor EP3 subtype (Homo sapiens, UniProt P43115); assay: Displacement of [3H]prostaglandin E2 from recombinant human full length EP3 receptor expressed in Chem-1 cell membranes after 60 mins by liquid scintillation counting
# T5 sequence (P43115 whole entry): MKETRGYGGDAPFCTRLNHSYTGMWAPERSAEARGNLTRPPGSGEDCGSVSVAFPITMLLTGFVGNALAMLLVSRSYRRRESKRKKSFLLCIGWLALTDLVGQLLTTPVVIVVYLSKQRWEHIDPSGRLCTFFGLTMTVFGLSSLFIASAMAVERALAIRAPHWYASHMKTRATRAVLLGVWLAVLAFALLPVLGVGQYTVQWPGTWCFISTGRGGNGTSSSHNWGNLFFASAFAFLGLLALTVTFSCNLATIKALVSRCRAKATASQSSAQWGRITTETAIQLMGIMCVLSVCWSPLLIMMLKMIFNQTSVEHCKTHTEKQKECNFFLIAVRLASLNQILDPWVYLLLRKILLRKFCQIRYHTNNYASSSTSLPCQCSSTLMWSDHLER
# [14] = Drug metabolism in human liver microsomes assessed as metabolic rate at 10 uM after 30 mins by HPLC-MS analysis; type: ADME, Microsome; details: 0.5 h
# [15] = Apparent permeability from apical side at pH 7.4 to basolateral side at pH 7.4 in human Caco2 cells a 10 uM after 30 to 120 mins by HPLC-MS analysis; type: ADME, cell-based; details: Caco-2, pH 7.4
# Cynomolgus monkey [16] = assay: Reduction of intraocular pressure in ocular normotensive cynomolgus monkey administered topically to the eyes once daily at around 5 pm from day 1 to day 14 and measured at […] at day 8 and 15 post dose; type: functional, organism-based; details: Macaca fascicularis
# Cynomolgus monkey [17] = assay: Reduction of intraocular pressure in ocular normotensive cynomolgus monkey at 0.01% administered topically to the eyes once daily at around 5 pm from day 1 to day 14 and measured at 10 am at day 8 and 15 post dose; details: Macaca fascicularis
smiles,measurement,setting,value
O=C(O)CNc1cccc(CN(Cc2ccc(-c3ccnnc3)cc2)S(=O)(=O)c2cccnc2)n1,EC50,[1],307 nM
CC(C)(C)c1ccc(CN(Cc2cccc(NCC(=O)O)n2)S(=O)(=O)c2ccccc2Cl)cc1,EC50,[1],> 1000 nM
CC(C)(C)c1ccc(CN(Cc2cccc3oc(C(=O)O)cc23)S(=O)(=O)c2cccnc2)cc1,Ki,[2],15 nM
O=C(O)CNc1cccc(CN(Cc2ccc(C(F)(F)F)cc2)S(=O)(=O)c2cccnc2)n1,EC50,[1],119 nM
CN(CC(=O)O)c1cccc(CN(Cc2ccc(C(C)(C)C)cc2)S(=O)(=O)c2cccnc2)n1,EC50,[1],283 nM
O=C(O)CNc1cccc(CN(Cc2ccc(-n3cncn3)cc2)S(=O)(=O)c2cccnc2)n1,EC50,[1],43 nM
COc1ccc(S(=O)(=O)N(Cc2ccc(C(C)(C)C)cc2)Cc2cccc(NCC(=O)O)n2)cc1,EC50,[1],19 nM
CC(C)(C)c1ccc(CN(Cc2cccc(NCC(=O)O)n2)S(=O)(=O)c2cccc(Cl)c2)cc1,EC50,[1],620 nM
CC(C)(C)c1ccc(CN(Cc2ccc3ccn(CC(=O)O)c3c2)S(=O)(=O)c2cccnc2)cc1,EC50,[1],> 1000 nM
CC(C)(C)c1ccc(CN(Cc2ccc3cc(C(=O)O)oc3c2)S(=O)(=O)c2cccnc2)cc1,Ki,[2],433 nM
CC(C)(C)c1ccc(CN(Cc2cc(NCC(=O)O)ccn2)S(=O)(=O)c2cccnc2)cc1,EC50,[1],> 1000 nM
CC(C)(C)c1ccc(CN(Cc2csc(NCC(=O)O)n2)S(=O)(=O)c2cccnc2)cc1,EC50,[1],360 nM
O=C(O)CNc1cccc(CN(Cc2ccc(-n3cccn3)cc2)S(=O)(=O)c2cccnc2)n1 [OMIDENEPAG],Activity,Cynomolgus monkey [3],Active
same,Ratio EC50,[4],> 10
same,IC50,[5],5480 nM
same,Activity,Cytochrome P450 3A4 [6],Not Active
same,IC50,Cytochrome P450 2C9,> 20000 nM
same,IC50,Cytochrome P450 1A2 [7],> 20000 nM
same,Papp A→B at 10 µM,[8],0.59 ×10⁻⁶ cm/s
same,"Papp at 5 h, 100 µM",[9],0.9 ×10⁻⁶ cm/s
same,IC50,Cytochrome P450 3A4 [10],> 20000 nM
same,IC50,Cytochrome P450 2D6,> 20000 nM
same,IC50,[2],10 nM
same,IC50,[11],> 10000 nM
same,EC50,[1],1.1 nM
same,Activity,Cytochrome P450 1A2 [12],Not Active
same,IC50,Cytochrome P450 2C19,> 20000 nM
same,IC50,[13],> 10000 nM
same,Drug metabolism,[14],57 pmol/min/mg
same,Papp A→B at 10 µM,[15],0.28 ×10⁻⁶ cm/s
O=C(O)CNc1cccc(CN(Cc2ccc(-c3ccc(Cl)cc3)cc2)S(=O)(=O)c2cccnc2)n1,EC50,[1],75 nM
CC(C)(C)c1ccc(CN(Cc2cccc(NCCC(=O)O)n2)S(=O)(=O)c2cccnc2)cc1,EC50,[1],83 nM
CC(C)(C)c1ccc(CN(Cc2cccc(NCC(=O)O)n2)S(C)(=O)=O)cc1,EC50,[1],91 nM
O=C(O)CNc1cccc(CN(Cc2ccc(-c3ccccn3)cc2)S(=O)(=O)c2cccnc2)n1,EC50,[1],1.6 nM
CC(C)(C)c1ccc(CN(Cc2cccc(NCC(=O)O)n2)S(=O)(=O)c2ccccc2F)cc1,EC50,[1],45 nM
CC(C)(C)C1CCC(CN(Cc2cccc(NCC(=O)O)n2)S(=O)(=O)c2cccnc2)CC1 (stereo unspecified),EC50,[1],649 nM
CC(C)OC(=O)CNc1cccc(CN(Cc2ccc(-n3cccn3)cc2)S(=O)(=O)c2cccnc2)n1 [OMIDENEPAG ISOPROPYL],IC50,[5],> 10000 nM
same,"Papp at 5 h, 100 µM",[9],28 ×10⁻⁶ cm/s
same,IC50,[2],4180 nM
same,IC50,[11],> 10000 nM
same,Activity,Cynomolgus monkey [16],Dose-dependent effect
same,IC50,[13],> 10000 nM
same,Activity,Cynomolgus monkey [17],Active
O=C(O)CNc1cccc(CN(Cc2ccc(C3CCCCC3)cc2)S(=O)(=O)c2cccnc2)n1,EC50,[1],29 nM
CCC1(c2ccc(CN(Cc3cccc(NCC(=O)O)n3)S(=O)(=O)c3cccnc3)cc2)CCC1,EC50,[1],13 nM
O=C(O)CNc1cccc(CN(CCCCCc2ccccc2)S(=O)(=O)c2cccnc2)n1,EC50,[1],118 nM
CC(C)(C)c1ccc(CN(Cc2ccnc(NCC(=O)O)c2)S(=O)(=O)c2cccnc2)cc1,EC50,[1],> 1000 nM
CC(C)C1(c2ccc(CN(Cc3cccc(NCC(=O)O)n3)S(=O)(=O)c3cccnc3)cc2)CC1,EC50,[1],18 nM
CC(C)(C)c1cccc(CN(Cc2cccc(NCC(=O)O)n2)S(=O)(=O)c2cccnc2)c1,EC50,[1],109 nM
CCCCC[C@H](O)/C=C/[C@H]1[C@H](O)CC(=O)[C@@H]1C/C=C\CCCC(=O)O [DINOPROSTONE],IC50,[11],< 30 nM
O=C(O)CNc1cccc(CN(Cc2ccc(-c3ccc(F)cc3)cc2)S(=O)(=O)c2cccnc2)n1,EC50,[1],35 nM
